In one data set the test system is CYP3A4. The note with it: ref Simcyp; cited from earlier work.
For another data set, the system named is CYP3A. The settings on record: cited from earlier work.
In data set [1] the target is T1, CYP2D6 (Homo sapiens, UniProt P10635). The settings on record: ref Simcyp; cited from earlier work.
In data set [2] the target is T1, CYP2D6. The data set is described as follows: Direct inhibition. In kind it is in vitro ADME.
The conditions of data set [3]: patients; cited from earlier work.
Data set [4] relates to CYP3A4/5. The class given is in vitro ADME. The note with it: human, pooled human liver microsomes, probe midazolam (1'-hydroxylation). On the technique in general: Liver microsomes are vesicles of endoplasmic reticulum, rich in cytochrome P450 enzymes.
The next data set concerns CYP3A4 mRNA. Briefly: Induction in primary cultures of cryopreserved human hepatocytes. The note with it: 1 μM, once daily for 3 days, 3 donors. The class given is cell-based. Put shortly: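 Primary cultures of cryopreserved human hepatocytes, 3 white donors as independent evaluations. Dosed once daily for 3 days with test compound (1, 2.5, 10 μM), vehicle, 25 μM flumazenil (negative control) or 20 μM rifampicin (positive control). Cells lysed and total RNA harvested; CYP3A4 mRNA quantified by RT-PCR.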

The next data set concerns human hepatocytes. The data set is described as follows: Cell integrity of hepatocyte cultures. In kind it is cell-based. The note with it: for Lactate dehydrogenase release: 3 days. Put shortly:
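Cryopreserved primary human hepatocytes from 3 white donors, dosed once daily for 3 days with test compound (1, 2.5, 10 μM), vehicle, 25 μM flumazenil (negative control) or 20 μM rifampicin (positive control). Cell integrity judged by lactate dehydrogenase release into the culture medium and by microscopic review of morphology and confluency.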

A short description of data set [5]: logP by shaking octanol/water, HPLC quantification. In kind it is physicochemical. Put shortly:
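Shake-flask method: octanol-saturated water holding test compound (~26 mg/mL) was shaken with an equal volume of water-saturated octanol for 1 hour at 23°C. Compound quantified by HPLC in each separated phase.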

Data set [6] deals with T1, CYP2D6. The data set is described as follows: In vitro time-dependent inhibition of CYP2D6. The class given is in vitro ADME. The note with it: in vitro data.
The subject of data set [7] is CYP3A4/5. Briefly: Direct inhibition. The class given is in vitro ADME. The settings on record: human, pooled human liver microsomes, probe midazolam (1'-hydroxylation).
Data set [8] in a line: Plasma protein binding in fresh human plasma by ultrafiltration. The class given is in vitro ADME. Put shortly: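 Fresh human plasma spiked with test compound at 5, 10 and 75 μg/mL and incubated 0.5 hours at 37°C. Ultrafiltration followed by LC-MS/MS of both the ultrafiltrate and the originally spiked plasma.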
Data set [9] is described as follows: Clinical pharmacokinetics, phase I study in patients with solid tumors. The class given is in vivo. The settings on record: human, plasma, iv.
A further data set concerns the target T2, CYP2B6 (Homo sapiens, UniProt P20813).
T2 sequence (P20813 1-491): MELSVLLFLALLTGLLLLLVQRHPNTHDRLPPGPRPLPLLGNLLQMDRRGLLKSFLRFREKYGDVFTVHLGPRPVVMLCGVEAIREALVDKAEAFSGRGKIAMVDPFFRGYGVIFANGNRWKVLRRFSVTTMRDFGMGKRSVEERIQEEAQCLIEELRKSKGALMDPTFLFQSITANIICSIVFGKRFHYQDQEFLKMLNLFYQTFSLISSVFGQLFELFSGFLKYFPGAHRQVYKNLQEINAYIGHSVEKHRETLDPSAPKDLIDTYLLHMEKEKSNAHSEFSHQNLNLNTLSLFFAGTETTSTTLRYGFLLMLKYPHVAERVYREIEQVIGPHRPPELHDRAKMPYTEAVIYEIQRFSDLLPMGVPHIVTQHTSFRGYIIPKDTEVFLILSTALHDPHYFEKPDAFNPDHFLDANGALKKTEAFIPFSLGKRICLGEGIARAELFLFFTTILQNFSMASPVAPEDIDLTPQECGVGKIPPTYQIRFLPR
In kind it is in vitro ADME. The note with it: pooled human liver microsomes, probe efavirenz (8-hydroxylation).

Entries after “also recorded” stand apart in the source; their conditions may differ.

What is called Ki is the dissociation constant of the complex between target and ligand, obtained from inhibition or displacement. A low value points to higher affinity. As a reminder, the kinact is the maximal first-order rate at which the target is inactivated. The term logP denotes the decadic logarithm of the partition coefficient of the neutral form, usually between octanol and water. By fraction unbound is commonly meant the share of the substance not bound to proteins or other matrix. A high value points to weak binding. What is called Vd is a proportionality between amount in the body and measured concentration, not a real space. A high value points to extensive tissue distribution. Usually clearance stands for the volume of plasma or blood freed of the substance per unit of time. A high value points to a high capacity for elimination.

T1 sequence (P10635 whole entry): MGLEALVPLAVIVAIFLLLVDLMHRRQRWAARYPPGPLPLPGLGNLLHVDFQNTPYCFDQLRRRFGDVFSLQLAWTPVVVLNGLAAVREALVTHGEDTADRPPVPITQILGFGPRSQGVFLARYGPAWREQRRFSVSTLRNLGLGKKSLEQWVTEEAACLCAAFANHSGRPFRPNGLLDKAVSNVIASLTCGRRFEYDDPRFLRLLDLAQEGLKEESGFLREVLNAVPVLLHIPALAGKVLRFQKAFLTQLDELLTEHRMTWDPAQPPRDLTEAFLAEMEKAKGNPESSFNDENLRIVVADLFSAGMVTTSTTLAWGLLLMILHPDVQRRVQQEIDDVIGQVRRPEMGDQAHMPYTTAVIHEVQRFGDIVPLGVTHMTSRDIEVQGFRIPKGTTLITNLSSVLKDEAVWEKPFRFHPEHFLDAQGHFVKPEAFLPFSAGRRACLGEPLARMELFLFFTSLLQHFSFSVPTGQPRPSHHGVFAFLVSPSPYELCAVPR

As to `Cc1ncc2n1-c1ccc(Cl)cc1C(c1ccccc1F)=NC2` [Midazolam], in the data set with CYP3A4, the “fmCYP (fraction of substrate metabolized by CYP)” value was 0.96. In addition, the “Fraction escaping gut metabolism in the absence of inhibitor (fG)” value in the data set with CYP3A is 0.57.
With `COc1ccc2c(c1)[C@]13CCCC[C@@H]1[C@H](C2)N(C)CC3` [Dextromethorphan], the “fmCYP (fraction of substrate metabolized by CYP)” value at CYP2D6 [1] is 0.72.
Take `Cn1c(COP(=O)(NCCBr)NCCBr)cnc1[N+](=O)[O-]` [Evofosfamide, [1‐methyl‐2‐nitro‐1H‐imidazole‐5‐yl] methyl N, N’‐bis [2‐bromoethyl] diamidophosphate]: the affinity on CYP2D6 [2] corresponds to a Ki of 85.3 µM. The Elimination half-life in data set [3] is 48.6 min. Further, the results for the KI (inactivation) with CYP3A4/5 [4] and on CYP2B6 were 370 µM and 3200 µM, respectively. The kinact in the data set on CYP3A4/5 [4] is 0.000417 s⁻¹; on CYP2B6, 0.000533 s⁻¹. In addition, the “Effect on CYP3A4 mRNA” value in the data set with CYP3A4 mRNA is recorded as “no increase; also recorded: No induction”. Besides, the “Microscopic evaluation of toxicity” value with human hepatocytes (1 μM, day 3, some signs of toxicity in third preparation) is recorded as “no signs of toxicity in two of the three donor cells”; in the data set with human hepatocytes (2.5 and 10 μM) it was “Toxicity was observed in all donor cells”. For the same compound, the Lactate dehydrogenase release entry in the data set with human hepatocytes (10 μM, versus control incubations) was “higher”; in the data set with human hepatocytes (1 and 2.5 μM) it was “comparable to control incubations”. Besides, the logP at 1 hour in [5] came to 0.92. Further, the “Time-dependent inhibition of CYP2D6” value on CYP2D6 [6] was “not time‐dependent”. The same compound returned a Ki at 5 min in the data set with CYP3A4/5 [7] of 141 µM. In data set [8], this compound came in with a fraction unbound at 0.5 h of 0.455. Besides, the Vd in data set [9] turned out to be 0.43 L/kg. The compound also showed a clearance in data set [9] of 1060 mL/min.

The values above are taken from PMC6310869 (CPT: Pharmacometrics & Systems Pharmacology, 2018).
